Measured values gathered from unrelated publications.
Each line is one published result; the experiments were not run side by side.
TAOK1: Serine/threonine-protein kinase TAO1 (TAOK1, Homo sapiens, UniProt Q7L7X3)
NPY1R: Neuropeptide Y receptor type 1 (NPY1R, Homo sapiens, UniProt P25929)
MC3R: Melanocortin receptor 3 (MC3R, Homo sapiens, UniProt P41968)
TYK2 JH1: Non-receptor tyrosine-protein kinase TYK2, JH1 (TYK2, Homo sapiens, UniProt P29597)

target	assay	test system	setting	measurement	value	SMILES
TAOK1	binding, competition with immobilised ligand		1 µM	remaining binding	91%	C[C@]1(O)CCCN(c2nc(Nc3ccc(S(=O)(=O)N[C@H]4CC[C@H](CN5CCN(c6ccc(C7CCC(=O)NC7=O)cc6F)CC5)CC4)cc3Cl)ncc2C(F)(F)F)C1 (some centres unmarked)
NPY1R	cell-free assay		10 µM	inhibition	1%	Cc1cc(F)cc2c(CCC(=O)N[C@@H]3C(=O)NC[C@H]3O)c(-c3ccc(F)cc3)[nH]c12
Type-1 angiotensin II receptor (AGTR1, Homo sapiens, UniProt P30556)	ligand displacement, radioligand		10 µM	inhibition	0%	CCN1/C(=C/C(C)=O)Sc2ccc(F)cc21
MC3R	cAMP, agonist	CHO-K1		Emax	91%	CC(=O)N[C@H](CCCNC(=N)N)C(=O)N[C@H]1CSSC[C@@H](C(N)=O)NC(=O)[C@H](Cc2c[nH]c3ccccc23)NC(=O)[C@H](CCCNC(=N)N)NC(=O)[C@@H](Cc2ccccc2)NC(=O)[C@H](Cc2c[nH]cn2)NC(=O)[C@H](CCC(=O)O)NC1=O
Cyclin-dependent kinase 6, with cyclin D3 (CDK6, Homo sapiens, UniProt Q00534)	binding		1 µM	remaining binding	98%	COc1ccc2oc(-c3ccc4nc(N)oc4c3)c/c(=N\c3ccccc3NC(=O)CCN)c2c1
Cyclin-dependent kinase 6 (CDK6, Homo sapiens, UniProt Q00534)	enzyme activity, inhibitor		0.1 µM	inhibition	1.19%	Cc1cc(O)c(-c2ccc([C@@H](C)CN(C)C)cc2)c2c1[nH]c(=O)c1sccc12
TYK2 JH1	cell-free assay, competition with immobilised ligand		25 µM	remaining binding	99%	N#Cc1ccc(NC(=O)Nc2ccccc2)cc1
TAOK1	binding, competition with immobilised ligand		1 µM	remaining binding	63%	C[C@]1(O)CCCN(c2nc(Nc3ccc(S(=O)(=O)N[C@H]4CC[C@H](CN5CCN(c6ccc(C7CCC(=O)NC7=O)cc6F)CC5)CC4)cc3F)ncc2C(F)(F)F)C1 (some centres unmarked)
Proto-oncogene tyrosine-protein kinase ROS (ROS1, Homo sapiens, UniProt P08922)	binding, competition with immobilised ligand		0.5 µM	remaining binding	89%	CCCCC(=O)Nc1ccc(-c2ccc3ncn(CCC)c(=O)c3c2)cn1
MC3R	cAMP, agonist	CHO-K1		Emax	100%	CCCC[C@H](NC(C)=O)C(=O)N[C@@H](C)C(=O)N[C@@H](Cc1c[nH]cn1)C(=O)N[C@@H](Cc1ccccc1)C(=O)N[C@@H](CCCNC(=N)N)C(=O)N[C@H](Cc1c[nH]c2ccccc12)C(=O)N[C@@H](CC(=O)O)C(=O)N[C@@H](CCCNC(=N)N)C(=O)N[C@@H](Cc1ccccc1)C(=O)N[C@@H](C(=O)N1CCC[C@@H]1C(N)=O)C(C)C
Non-receptor tyrosine-protein kinase TYK2 (TYK2, Homo sapiens, UniProt P29597)	enzyme activity, inhibitor		0.2 µM	inhibition	67.2%	C#Cc1cc(-c2cc(Nc3nc(N[C@@H](C)c4ccc(F)cn4)ncc3Cl)n[nH]2)ccc1C=O
NPY1R	ligand displacement, radioligand		10 µM	inhibition	< 50%	NC/C(=C\F)COc1cccc(Cn2c(=S)[nH]c(=O)c3[nH]cnc32)c1
TYK2 JH1	cell-free assay		0.1 µM	remaining signal	52%	C1=C/COCc2cc(ccc2OCCN2CCCC2)Nc2nccc(n2)-c2cccc(c2)COC/1
Serine/threonine-protein kinase B-raf (BRAF, Homo sapiens, UniProt P15056)	enzyme activity, inhibitor, ADP detection		10 µM	inhibition	100%	Cc1cc2c(C(N)=O)c(N)n(-c3c(C)ccc(O)c3C)c2nc1C
